In brackets after ≈: the same amount, converted by molar mass. Entries after “also recorded” stand apart in the source; their conditions may differ. Where two headings read alike, the source gives them in different places.

Broadly, the EC50 is the concentration that produces a half-maximal response. A word on the solubility: it is the dissolved amount per volume that the medium holds. The low end stands for little dissolved substance, the high end for much dissolved substance.

In data set [1] the test system is chloroquine-resistant Dd2 strain. In words: Antiplasmodial activity against chloroquine-resistant Dd2 strain. Particulars: for antimalarial activity / potency (in words): qualitative statement. The format is cell-based, Plasmodium falciparum.
Data set [2] relates to HepG2 human hepatoma cells. Briefly: Cytotoxicity, HepG2 cells, MTS cell proliferation assay. The format is cell-based. Particulars: for EC50: read-out: HepG2 EC50; for Selectivity: SI = EC50(HepG2)/EC50(Dd2). An outline of the steps:
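HepG2 human hepatoma cells were seeded at 2,500 cells/well and pre-incubated for 24 h. Serial dilutions of test compound (0–40 μM range) were then added, followed by a further 48 h incubation.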
In general terms: Formazan colour is commonly taken as a measure of viable cells.

Data set [3] is described as follows: Aqueous solubility at pH 2.0, in-house HPLC assay. The format is physicochemical.
Data set [4] is described as follows: Aqueous solubility, Biomek FX with pION μSOL evolution software. The format is physicochemical. Particulars: for solubility: pH 6.5.

For the molecule `O=C(Cc1ccc(F)c(F)c1)N1CCC2(CCc3ccc4ccccc4c3O2)CC1` [Compound 5j, 2-(3,4-Difluorophenyl)-1-(3,4-dihydrospiro[benzo[h]chromene-2,4’-piperidin]-1’ yl)ethanone], the “antimalarial activity / potency (in words)” value in data set [1] is recorded as “completely lost”. For the molecule `OC(CN1CCC2(CC1)CC(O)c1ccc3ccccc3c1O2)c1ccc(F)c(F)c1` (stereo not shown) [Compound 1], in data set [2] (Homo sapiens, HepG2, 48 h), the EC50 is > 20 µM. Besides, the Selectivity in data set [2] is reported as >53.3.

Take `O[C@@H](CN1CCC2(CC1)C[C@H](O)c1ccc3ccccc3c1O2)c1ccc(F)c(F)c1` [Compound 3mc, (S)-1’-((R)-2-(3,4-Difluorophenyl)-2-hydroxyethyl)-3,4-dihydrospiro[benzo[h]chromene-2,4’-piperidin]-4-ol]: the EC50 in data set [2] (Homo sapiens, HepG2, 48 h) is > 20 µM. Further, in data set [2], the Selectivity was >15. For the molecule `O=C(CN1CCC2(CC1)CC(O)c1ccc3ccccc3c1O2)c1ccc(F)c(F)c1` (stereo not shown) [Compound 3g, 1-(3,4-Difluorophenyl)-2-(4-hydroxy-3,4-dihydrospiro[benzo[h]chromene-2,4’-piperidin]-1’yl)ethanone], the solubility in data set [3] (aqueous solution, pH 2) lay in the range of 20 to 40 µM (≈ 8.47 to 16.9 µg/mL); in data set [4] (aqueous solution), 20 to 40 µM (≈ 8.47 to 16.9 µg/mL). Take `O=C1CC2(CCN(CCc3ccccc3)CC2)Oc2c1ccc1ccccc21` [Compound 2d, 1’-Phenethylspiro[benzo[h]chromene-2,4’-piperidin]-4(3H)-one]: the solubility in data set [3] (aqueous medium at pH 2.0, pH 2) was ≥ 80 µM; in data set [4] (aqueous medium) it was 40 to 80 µM (≈ 14.9 to 29.7 µg/mL).

Take `OC1CC2(CCN(CCC3CCCCC3)CC2)Oc2c1ccc1ccccc21` (stereo not shown) [Compound 3e, 1’-(2-Cyclohexylethyl)-3,4-dihydrospiro[benzo[h]chromene-2,4’-piperidin]-4-ol]: the solubility fell in the range of 40 to 80 µM (≈ 15.2 to 30.4 µg/mL) in data set [3] (aqueous solution, pH 2) and 20 to 40 µM (≈ 7.59 to 15.2 µg/mL) in data set [4] (aqueous solution). Besides, in data set [1] (Plasmodium falciparum, DD2, read-out: Dd2 EC50, chloroquine-resistant Dd2 strain), the EC50 amounted to 0.32 µM.

`O[C@H](CN1CCC2(CC1)C[C@H](O)c1ccc3ccccc3c1O2)c1ccc(F)c(F)c1` [Compound 3md, (S)-1’-((S)-2-(3,4-Difluorophenyl)-2-hydroxyethyl)-3,4-dihydrospiro[benzo[h]chromene-2,4’-piperidin]-4-ol]: the EC50 in data set [2] (Homo sapiens, HepG2, 48 h) was > 20 µM. In addition, in data set [2], the Selectivity is given as > 11.

For the molecule `OC(CN1CCC2(CCc3ccc4ccccc4c3O2)CC1)c1ccc(F)c(F)c1` (stereo not shown) [Compound 5i, 1-(3,4-Difluorophenyl)-2-(3,4-dihydrospiro[benzo[h]chromene-2,4’-piperidin]-1’-yl)ethanol], the solubility in data set [3] (aqueous solution, pH 2) lay in the range of 40 to 80 µM (≈ 16.4 to 32.8 µg/mL). Turning to `O=C1CC2(CCN(CCCc3ccccc3)CC2)Oc2c1ccc1ccccc21` [Compound 2f, 1’-(3-Phenylpropyl)spiro[benzo[h]chromene-2,4’-piperidin]-4(3H)-one], the solubility in data set [3] (aqueous medium at pH 2.0, pH 2) was in the range of 40 to 80 µM (≈ 15.4 to 30.8 µg/mL); in data set [4] (aqueous medium), 20 to 40 µM (≈ 7.71 to 15.4 µg/mL). For the molecule `c1ccc2c3c(ccc2c1)CCC1(CCN(CCC2CCCCC2)CC1)O3` [Compound 5e, 1’-(2-Cyclohexylethyl)-3,4-dihydrospiro[benzo[h]chromene-2,4’-piperidine]], in data set [3] (aqueous solution, pH 2), the solubility lay in the range of 40 to 80 µM (≈ 14.5 to 29.1 µg/mL). With `OC1CC2(CCN(Cc3ccccc3)CC2)Oc2c1ccc1ccccc21` (stereo not shown) [Compound 3c, 1’-Benzyl-3,4-dihydrospiro[benzo[h]chromene-2,4’-piperidin]-4-ol], the solubility was 40 to 80 µM (≈ 14.4 to 28.8 µg/mL) in data set [3] (aqueous medium at pH 2.0, pH 2) and 40 to 80 µM (≈ 14.4 to 28.8 µg/mL) in data set [4] (aqueous medium). Turning to `O=C(Cc1ccc(F)c(F)c1)N1CCC2(CC1)CC(O)c1ccc3ccccc3c1O2` (stereo not shown) [Compound 3l, 2-(3,4-Difluorophenyl)-1-(4-hydroxy-3,4-dihydrospiro[benzo[h]chromene-2,4’-piperidin]-1’yl)ethanone], the “antimalarial activity / potency (in words)” value in data set [1] is recorded as “lacked antimalarial activity; also recorded: completely lost”. In the case of “1-(3,4-Difluorophenyl)-2-(1,4-dihydro-2H-spiro[phenanthrene-3,4’-piperidin]-1’-yl)ethan-1-one [Compound 5g]”, the EC50 in data set [1] (read-out: Dd2 EC50, chloroquine-resistant Dd2 strain) was > 2.5 µM; in data set [2] (HepG2 cells, 48 h incubation, MTS, n = 3), > 20 µM. In addition, in data set [4] (pH 6.5, Table 6), the “Solubility pH 6.5” value is reported as “^*** (For 20 μM < solubility ≤ 40 μM)”.

`O=C1CC2(CCN(CCC3CCCCC3)CC2)Oc2c1ccc1ccccc21` [Compound 2e, 1’-(2-Cyclohexylethyl)spiro[benzo[h]chromene-2,4’-piperidin]-4(3H)-one]: the solubility in data set [3] (aqueous solution, pH 2) fell in the range of 20 to 40 µM (≈ 7.55 to 15.1 µg/mL); in data set [4] (aqueous solution), 10 to 20 µM (≈ 3.78 to 7.55 µg/mL). Also, in data set [2], the Selectivity is > 30. `OC1CC2(CCN(CCCc3ccccc3)CC2)Oc2c1ccc1ccccc21` (stereo not shown) [Compound 3f, 1’-(3-Phenylpropyl)-3,4-dihydrospiro[benzo[h]chromene-2,4’-piperidin]-4-ol]: the solubility in data set [3] (aqueous medium at pH 2.0, pH 2) is ≥ 80 µM; in data set [4] (aqueous medium), ≥ 80 µM.

Turning to `O=C(CN1CCC2(CC1)CC(=O)c1ccc3ccccc3c1O2)c1ccc(F)c(F)c1` [Compound 2g, 1’-(2-(3,4-Difluorophenyl)-2-oxoethyl)spiro[benzo[h]chromene-2,4’-piperidin]-4(3H)-one], the solubility in data set [3] (aqueous solution, pH 2) was in the range of 40 to 80 µM (≈ 16.9 to 33.7 µg/mL); in data set [4] (aqueous solution), 40 to 80 µM (≈ 16.9 to 33.7 µg/mL). `O[C@H](CN1CCC2(CC1)C[C@@H](O)c1ccc3ccccc3c1O2)c1ccc(F)c(F)c1` [Compound 3mb]: the Selectivity in data set [2] is given as <7. `O=C1CC2(CCN(CCc3ccc(F)c(F)c3)CC2)Oc2c1ccc1ccccc21` [Compound 2h, 1’-(3,4-Difluorophenethyl)spiro[benzo[h]chromene-2,4’-piperidin]-4(3H)-one] displayed a solubility in data set [4] (aqueous solution) of 10 to 20 µM (≈ 4.07 to 8.15 µg/mL). In the case of `O=C1CC2(CCN(C(=O)Cc3ccc(F)c(F)c3)CC2)Oc2c1ccc1ccccc21` [Compound 2l, 1’-(2-(3,4-Difluorophenyl)acetyl)spiro[benzo[h]chromene-2,4’-piperidin]-4(3H)-one], the “antimalarial activity / potency (in words)” value in data set [1] is listed as “completely lost”.

For the molecule `c1ccc2c3c(ccc2c1)CCC1(CCNCC1)O3` [Compound 5a, 3,4-Dihydrospiro[benzo[h]chromene-2,4’-piperidine]], the solubility in data set [3] (aqueous solution, pH 2) lay in the range of 40 to 80 µM (≈ 10.1 to 20.3 µg/mL); in data set [4] (aqueous solution), 20 to 40 µM (≈ 5.07 to 10.1 µg/mL). `O=C1C[C@@]2(CCCN(CCc3ccc(F)c(F)c3)C2)Oc2c1ccc1ccccc21` [Compound 10c, (R)-1’-(3,4-Difluorophenethyl)spiro[benzo[h]chromene-2,3’-piperidin]-4(3H)-one]: the Selectivity in data set [2] was > 30. With `OC1CC2(CCN(CCc3ccccc3)CC2)Oc2c1ccc1ccccc21` (stereo not shown) [Compound 3d, 1’-Phenethyl-3,4-dihydrospiro[benzo[h]chromene-2,4’-piperidin]-4-ol], the solubility in data set [3] (aqueous medium at pH 2.0, pH 2) was in the range of 40 to 80 µM (≈ 14.9 to 29.9 µg/mL); in data set [4] (aqueous medium) it was 40 to 80 µM (≈ 14.9 to 29.9 µg/mL).

In turn, `Fc1ccc(CCN2CCC3(CCc4ccc5ccccc5c4O3)CC2)cc1F` [Compound 5h, 1’-(3,4-Difluorophenethyl)-3,4-dihydrospiro[benzo[h]chromene-2,4’-piperidine]] gave a solubility in data set [3] (aqueous solution, pH 2) of 20 to 40 µM (≈ 7.87 to 15.7 µg/mL). Regarding `c1ccc(CN2CCC3(CCc4ccc5ccccc5c4O3)CC2)cc1` [Compound 5c, 1’-Benzyl-3,4-dihydrospiro[benzo[h]chromene-2,4’-piperidine]], the solubility in data set [3] (aqueous medium at pH 2.0, pH 2) lay in the range of 20 to 40 µM (≈ 6.87 to 13.7 µg/mL). In data set [3] (aqueous solution, pH 2), `OC1CC2(CCNCC2)Oc2c1ccc1ccccc21` (stereo not shown) [Compound 3a, 3,4-Dihydrospiro[benzo[h]chromene-2,4’-piperidin]-4-ol] gave a solubility of 40 to 80 µM (≈ 10.8 to 21.5 µg/mL). Besides, the Selectivity in data set [2] is recorded as >54.5. Regarding `CCN1CCC2(CC1)CC(O)c1ccc3ccccc3c1O2` (stereo not shown) [Compound 3b, 1’-Ethyl-3,4-dihydrospiro[benzo[h]chromene-2,4’-piperidin]-4-ol], the solubility lay within 20 to 40 µM (≈ 5.95 to 11.9 µg/mL) in data set [3] (aqueous solution, pH 2) and 20 to 40 µM (≈ 5.95 to 11.9 µg/mL) in data set [4] (aqueous solution). For `CCN1CCC[C@@]2(CC(O)c3ccc4ccccc4c3O2)C1` (stereo partly drawn) [Compound 11a, (2R)-1’-Ethyl-3,4-dihydrospiro[benzo[h]chromene-2,3’-piperidin]-4-ol], in data set [2] (Homo sapiens, HepG2, 48 h), the EC50 was > 20 µM. The Selectivity in data set [2] is >28.8.

In the case of `O=C1CC2(CCN(Cc3ccccc3)CC2)Oc2c1ccc1ccccc21` [Compound 2c, 1’-Benzylspiro[benzo[h]chromene-2,4’-piperidin]-4(3H)-one], the solubility in data set [3] (aqueous medium at pH 2.0, pH 2) was ≥ 80 µM; in data set [4] (aqueous medium), 40 to 80 µM (≈ 14.3 to 28.6 µg/mL).

Source of the values: publication PMC9233738 (Bioorganic & medicinal chemistry, 2022).
